Active and inactive are the calls of the source. The calls are words filed in the database; no cut-off is given here.
Assays:
[1] = biological target: T1, Glycogen phosphorylase, liver form (Homo sapiens, UniProt P06737); test: Competitive inhibition of 6xHis-tagged human liver glycogen phosphorylase-a expressed in Escherichia coli BL21 Gold (DE3) assessed as release of inorganic phosphate using varying levels of glucose-1-phosphate and constant concentration of AMP and glycogen preincubated for 15 mins with AMP and glycogen followed by glucose-1-phosphate addition by Lineweaver-Burk plot method
T1 sequence (P06737 whole entry): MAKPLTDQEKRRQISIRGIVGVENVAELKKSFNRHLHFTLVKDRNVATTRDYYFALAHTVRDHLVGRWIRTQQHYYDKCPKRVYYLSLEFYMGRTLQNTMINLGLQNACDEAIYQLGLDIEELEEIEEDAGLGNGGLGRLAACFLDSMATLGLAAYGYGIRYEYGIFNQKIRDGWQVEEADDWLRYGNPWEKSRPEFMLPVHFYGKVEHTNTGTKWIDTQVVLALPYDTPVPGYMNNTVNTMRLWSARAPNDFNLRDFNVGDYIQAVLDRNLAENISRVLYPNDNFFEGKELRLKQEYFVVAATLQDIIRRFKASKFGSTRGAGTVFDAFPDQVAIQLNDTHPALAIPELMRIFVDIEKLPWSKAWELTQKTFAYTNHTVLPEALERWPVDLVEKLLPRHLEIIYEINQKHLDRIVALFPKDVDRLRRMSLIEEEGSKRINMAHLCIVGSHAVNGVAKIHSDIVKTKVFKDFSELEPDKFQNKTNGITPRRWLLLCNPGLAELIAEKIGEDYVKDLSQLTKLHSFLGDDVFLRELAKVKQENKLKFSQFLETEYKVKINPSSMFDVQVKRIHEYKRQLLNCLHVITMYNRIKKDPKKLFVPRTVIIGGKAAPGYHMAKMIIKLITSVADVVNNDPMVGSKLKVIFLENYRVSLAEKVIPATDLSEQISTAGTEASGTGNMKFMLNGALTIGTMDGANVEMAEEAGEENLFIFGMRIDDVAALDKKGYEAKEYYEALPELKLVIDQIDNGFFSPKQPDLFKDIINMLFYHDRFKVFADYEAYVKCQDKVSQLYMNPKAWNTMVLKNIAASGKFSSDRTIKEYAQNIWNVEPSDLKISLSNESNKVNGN

[2] = biological target: T2, Glycogen phosphorylase, muscle form (Oryctolagus cuniculus, UniProt P00489); test: Competitive inhibition of rabbit muscle glycogen phosphorylase-b in presence of varying levels of glucose-1-phosphate and constant concentration of glycogen and AMP preincubated for 15 mins with AMP and glycogen followed by glucose-1-phosphate addition by Lineweaver-Burk plot method
T2 sequence (P00489 whole entry): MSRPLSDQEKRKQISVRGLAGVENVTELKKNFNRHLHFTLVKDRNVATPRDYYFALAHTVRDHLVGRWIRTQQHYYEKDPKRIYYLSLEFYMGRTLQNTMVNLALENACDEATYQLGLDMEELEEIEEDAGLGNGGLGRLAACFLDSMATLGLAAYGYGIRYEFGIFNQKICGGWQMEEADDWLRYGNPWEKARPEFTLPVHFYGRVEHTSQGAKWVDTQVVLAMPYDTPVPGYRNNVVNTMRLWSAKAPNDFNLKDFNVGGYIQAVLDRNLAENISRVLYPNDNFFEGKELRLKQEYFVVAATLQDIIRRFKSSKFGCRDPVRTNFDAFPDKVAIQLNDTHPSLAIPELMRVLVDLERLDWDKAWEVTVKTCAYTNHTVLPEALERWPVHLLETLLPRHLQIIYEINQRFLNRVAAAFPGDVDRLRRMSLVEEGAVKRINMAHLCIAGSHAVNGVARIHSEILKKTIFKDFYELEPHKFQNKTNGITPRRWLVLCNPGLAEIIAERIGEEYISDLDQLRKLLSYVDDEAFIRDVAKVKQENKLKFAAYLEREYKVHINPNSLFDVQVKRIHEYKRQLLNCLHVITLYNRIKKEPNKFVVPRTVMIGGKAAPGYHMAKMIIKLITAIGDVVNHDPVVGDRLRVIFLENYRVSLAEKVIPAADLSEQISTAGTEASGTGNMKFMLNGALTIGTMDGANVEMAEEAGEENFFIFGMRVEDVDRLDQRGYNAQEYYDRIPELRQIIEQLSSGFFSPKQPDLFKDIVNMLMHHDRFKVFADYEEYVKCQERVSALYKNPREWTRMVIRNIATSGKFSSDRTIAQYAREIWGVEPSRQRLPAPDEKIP
Method in brief: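 Rabbit skeletal muscle GPb, 3 μg/mL, at 30 °C in the glycogen-synthesis direction. Buffer: 30 mM imidazole/HCl pH 6.8, 60 mM KCl, 0.6 mM EDTA, 0.6 mM DTT, 0.2% glycogen, 1 mM AMP. Glc-1-P at 2, 3, 4, 6 or 10 mM, added after 15 min enzyme–glycogen preincubation. Pi read at 850 nm by molybdate method from 1–4 min samples. Ki from 1/v vs [inhibitor]; three independent experiments, mean ± SD.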

[3] = biological target: T2, Glycogen phosphorylase, muscle form; test: Competitive inhibition of rabbit muscle glycogen phosphorylase-a in presence of varying levels of glucose-1-phosphate and constant concentration of glycogen and AMP preincubated for 15 mins with AMP and glycogen followed by glucose-1-phosphate addition by Lineweaver-Burk plot method
Method in brief: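 Rabbit muscle GPa at 3 μg/mL, 30 °C, synthesis direction. Medium: 30 mM imidazole/HCl pH 6.8, 60 mM KCl, 0.6 mM EDTA, 0.6 mM DTT, 0.2% glycogen. Enzyme–glycogen preincubated 15 min before Glc-1-P start. Samples at 1, 2, 3, 4 min quenched in SDS; phosphate measured at 850 nm. Ki derived from 1/v vs inhibitor concentration; three independent runs, mean ± SD.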

[4] = biological target: T2, Glycogen phosphorylase, muscle form
[5] = biological target: T2, Glycogen phosphorylase, muscle form; test: Inhibition of rabbit muscle glycogen phosphorylase
[6] = biological target: T1, Glycogen phosphorylase, liver form; test: Competitive inhibition of human liver glycogen phosphorylase-a assessed as release of inorganic phosphate using varying levels of glucose-1-phosphate and constant concentration of AMP and glycogen preincubated for 15 mins with AMP and glycogen followed by glucose-1-phosphate addition
[7] = biological target: T3, Glycogen phosphorylase, muscle form (Oryctolagus cuniculus) (UniProt P00489); test: Competitive inhibition of rabbit muscle glycogen phosphorylase-b at 625 uM in presence of varying levels of glucose-1-phosphate and constant concentration of glycogen and AMP preincubated for 15 mins with AMP and glycogen followed by glucose-1-phosphate addition by Lineweaver-Burk plot method
T3 sequence (whole entry): T2 sequence (P00489 whole entry)

| SMILES | Ki [1] | Ki [2] | Ki [3] | further results |
| --- | --- | --- | --- | --- |
| O=c1[nH]c(=O)n([C@@H]2O[C@H](CO)[C@@H](O)[C@@H](CO)[C@H]2O)cc1F | – | – | – | Ki [4]: 27.1 µM |
| O[C@@H]1[C@@H](O)[C@H](c2nc(-c3ccccc3)c[nH]2)OC[C@H]1O | – | – | – | Ki [5]: 800 µM |
| OC[C@H]1O[C@@H](c2nnc(-c3ccccc3)[nH]2)[C@H](O)[C@@H](O)[C@@H]1O | – | – | – | Ki [6]: 1.35 µM |
| N[C@@H]1[C@@H](O)[C@H](O)[C@@H](CO)O[C@H]1n1cc(-c2ccccc2)nn1 | – | – | – | inhibition [7]: inactive |
| O[C@@H]1[C@@H](O)[C@H](c2nc(-c3ccc4ccccc4c3)c[nH]2)OC[C@H]1O | – | – | – | Ki [5]: 100 µM |
| O[C@@H]1[C@@H](O)[C@H](c2nc(-c3ccc4ccccc4c3)n[nH]2)OC[C@H]1O | – | – | – | Ki [5]: 491 µM |
| O=c1[nH]c(=O)n([C@@H]2O[C@H](CO)[C@@H](O)[C@H](O)[C@H]2O)cc1F | – | – | – | Ki [4]: 5.5 to 7.9 µM |
| N[C@@H]1[C@@H](O)[C@H](O)[C@@H](CO)O[C@H]1c1nc2ccccc2[nH]1 | – | 107 µM | – | – |

The next lines start with results.

| Ki [1] | Ki [2] | Ki [3] | SMILES | further results |
| --- | --- | --- | --- | --- |
| 2.73 µM | 2.67 µM | 3.11 µM | N[C@@H]1[C@@H](O)[C@H](O)[C@@H](CO)O[C@H]1c1nc(-c2ccccc2)c[nH]1 | – |
| 7.6 µM | 4.8 µM | 5.3 µM | N[C@@H]1[C@@H](O)[C@H](O)[C@@H](CO)O[C@H]1c1nc(-c2ccc3ccccc3c2)n[nH]1 | – |
| – | 354 µM | – | N[C@@H]1[C@@H](O)[C@H](O)[C@@H](CO)O[C@H]1n1cc(-c2ccc3ccccc3c2)nn1 | – |
| 30.8 µM | 35.2 µM | 30.2 µM | N[C@@H]1[C@@H](O)[C@H](O)[C@@H](CO)O[C@H]1c1nc(-c2ccccc2)n[nH]1 | – |
| 0.143 µM | 0.191 µM | 0.125 µM | N[C@@H]1[C@@H](O)[C@H](O)[C@@H](CO)O[C@H]1c1nc(-c2ccc3ccccc3c2)c[nH]1 | – |

Reference: ChEMBL document CHEMBL4017526, “Nanomolar Inhibitors of Glycogen Phosphorylase Based on β-d-Glucosaminyl Heterocycles: A Combined Synthetic, Enzyme Kinetic, and Protein Crystallography Study” (J Med Chem, 2017)
